Reference: ChEMBL document CHEMBL4480384, “Benzo[d]thiazol-2(3H)-ones as new potent selective CB2 agonists with anti-inflammatory properties” (Eur J Med Chem, 2019)
In brackets after ≈: the same amount, converted by molar mass.

What was measured:
Cannabinoid receptor 2 [1] = biological target: T1, Cannabinoid receptor 2 (Homo sapiens, UniProt P34972); assay: Displacement of [3H]-CP-55940 from human CB2 receptor expressed in CHO cell membranes after 1 hr by beta-counting analysis
Cannabinoid receptor 1 [2] = biological target: T2, Cannabinoid receptor 1 (Homo sapiens, UniProt P21554); assay: Displacement of [3H]-CP-55940 from human CB1 receptor expressed in CHO cell membranes after 1 hr by beta-counting analysis
T2 sequence (P21554 whole entry): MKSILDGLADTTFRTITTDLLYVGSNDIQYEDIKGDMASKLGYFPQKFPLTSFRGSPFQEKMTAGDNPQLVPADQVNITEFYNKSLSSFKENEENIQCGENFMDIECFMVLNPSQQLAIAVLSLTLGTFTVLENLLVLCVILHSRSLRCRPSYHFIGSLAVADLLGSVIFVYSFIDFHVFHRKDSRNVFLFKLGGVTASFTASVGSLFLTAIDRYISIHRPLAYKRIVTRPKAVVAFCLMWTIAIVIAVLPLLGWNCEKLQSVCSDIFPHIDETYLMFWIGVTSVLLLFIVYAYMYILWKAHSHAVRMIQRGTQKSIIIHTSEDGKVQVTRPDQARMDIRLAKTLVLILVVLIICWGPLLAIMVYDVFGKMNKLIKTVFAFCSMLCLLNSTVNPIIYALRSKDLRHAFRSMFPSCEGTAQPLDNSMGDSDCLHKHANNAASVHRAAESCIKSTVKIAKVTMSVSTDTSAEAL

Homo sapiens = species on record: Homo sapiens; assay: Selectivity index, ratio of Ki for human CB1 receptor expressed in CHO cell membranes to Ki for human CB2 receptor expressed in CHO cell membranes; type: cell-based
Cannabinoid receptor 2 [3] = biological target: T1, Cannabinoid receptor 2; assay: Displacement of [3H]-CP-55940 from human CB2 receptor expressed in CHO cell membranes at 10 uM after 1 hr by beta-counting analysis
How it was run: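 Competition binding to hCB2-CHO membranes (40 μg) with [3H]-CP-55,940 1 nM in Tris-HCl/MgCl2/EDTA/0.5% BSA buffer, pH 7.4, 1 h at 30°C. Final DMSO was below 0.1%. Filtration on GF/B, then β-count; HU-210 10 µM defined nonspecific binding. Compounds were first screened at 10 μM.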

Cannabinoid receptor 2 [4] = biological target: T1, Cannabinoid receptor 2; assay: Agonist activity at human CB2 receptor expressed in CHO cell membranes assessed as [35S]GTPgammaS binding after 1 hr by beta-counting analysis relative to control; type: functional
How it was run: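 Membranes from hCB2-CHO cells, 40 μg protein, in 50 mM Tris-HCl, 3 mM MgCl2, 1 mM EDTA, 100 mM NaCl, 0.1% BSA, pH 7.4, with 20 μM GDP. [35S]-GTPγS was 0.05 nM final, 1 h at 30°C. Filtration on GF/B, then β-counting. Nonspecific binding was set with 100 μM Gpp(NH)p.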

Cannabinoid receptor 2 [5] = biological target: T1, Cannabinoid receptor 2; assay: Agonist activity at human CB2 receptor expressed in CHO cell membranes assessed as [35S]GTPgammaS binding after 1 hr by beta-counting analysis; type: functional
HT-29 = assay: Cytotoxicity against human HT-29 cells at 10 uM after 72 hrs by MTS assay relative to control; type: cell-based; details: ht-29, 72 h
How it was run: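 HT29 cells were grown in DMEM-Glutamax with 10% FBS at 37°C and 5% CO2. They were seeded at 3000 cells/well in triplicate and allowed 24 h. Compounds were added at 10 μM with DMSO below 0.1%, for 72 h. Read-out was the MTS colorimetric test, given as % proliferation inhibition from ≥4 experiments in duplicate.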

[6] = Protein binding in human plasma assessed as drug recovery after 4 hrs by equilibrium dialysis method; type: ADME, cell-free; details: read-out: Drug recovery
How it was run: (§1)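 Human plasma protein binding was measured by equilibrium dialysis, 4 h at 37°C. Both % bound and % recovery were reported.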

Mus musculus [7] = assay: Anti-inflammatory activity in C57BL6 mouse model of DSS-induced acute colitis assessed as body weight change at 10 mg/kg, ip measured on day 9 (reference value: 79.5 +/- 1.8%); type: functional
Mus musculus [8] = assay: Anti-inflammatory activity in C57BL6 mouse model of DSS-induced acute colitis assessed colon weight/size ratio at 10 mg/kg, ip measured on day 9 (reference value: 0.050 +/- 0.0014); type: functional
Mus musculus [9] = assay: Anti-inflammatory activity in C57BL6 mouse model of DSS-induced acute colitis assessed reduction in MPO activity at 10 mg/kg, ip measured on day 9 relative to control; type: functional; details: 216 h
How it was run: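 DSS-colitis C57BL6 mice were dosed ip at 10 mg/kg daily in hydroxypropyl-β-cyclodextrin, against vehicle controls. Colon was homogenised in phosphate buffer pH 6.0 with 0.5% hexadecyltrimethyl ammonium, then sonicated and freeze-thawed. Supernatant was reacted with o-dianisidine 1 mg/ml and H2O2 0.0005%, and OD read at 450 nm. Results were normalised to Bradford protein; n = 10.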

Mus musculus [10] = assay: Anti-inflammatory activity in C57BL6 mouse model of DSS-induced acute colitis assessed iNos mRNA expression at 10 mg/kg, ip measured on day 9 (reference value: 1 +/- 0.2 a.u.); type: functional
How it was run: (§2)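 Colons came from DSS-colitis C57BL6 mice dosed ip at 10 mg/kg daily in hydroxypropyl-β-cyclodextrin, or given vehicle. Total RNA was extracted and reverse-transcribed. Sod2 and iNos mRNA were measured by SYBR Green RT-qPCR against the PolR2A reference gene. Mean ± SEM, n = 10, Mann-Whitney U test.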

Mus musculus [11] = assay: Anti-inflammatory activity in C57BL6 mouse model of DSS-induced acute colitis assessed Sod2 mRNA expression at 10 mg/kg, ip measured on day 9 (reference value: 2 +/- 0.4 a.u.); type: functional; how it was run: as §2
[12] = Aqueous solubility of compound in stimulated intestinal fluid after 24 hrs by shake-flask method; type: physicochemical; details: simulated intestinal fluid
How it was run: (§3)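 Solubility was measured by shake-flask for 24 h at room temperature in PBS pH 7.4, simulated gastric fluid or simulated intestinal fluid.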

[13] = Aqueous solubility of compound in pH 7.4 PBS after 24 hrs by shake-flask method; type: physicochemical; how it was run: as §3
[14] = Aqueous solubility of compound in stimulated gastric fluid after 24 hrs by shake-flask method; type: physicochemical; details: simulated gastric fluid; how it was run: as §3
[15] = Protein binding in human plasma after 4 hrs by equilibrium dialysis method; type: ADME, cell-free; details: read-out: PPB (converted); how it was run: as §1
[16] = Permeability of the compound across apical side to basolateral side in human Caco2 after 60 mins; type: ADME, cell-based; details: Caco-2, read-out: permeability
How it was run: (§4)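 Caco-2 monolayers were dosed apical-to-basolateral and basolateral-to-apical, pH 6.5/7.4, at 37°C. Samples were taken at 0 and 60 min, and permeability reported in 10^-6 cm/s.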

[17] = Permeability of the compound across basolateral side to apical side in human Caco2 after 60 mins; type: ADME, cell-based; details: Caco-2, read-out: permeability; how it was run: as §4
[18] = Efflux ratio of permeability in human Caco2 after 60 mins; type: ADME, cell-based; details: Caco-2
How it was run: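 Run by a contract lab. Compound incubated with the Caco-2 cell line at 37 °C, pH 6.5/7.4, sampled at 0 and 60 min. Apparent permeability measured A-B and B-A, and the efflux ratio taken as (B-A)/(A-B).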

[19] = Stability in human liver microsomes assessed as compound remaining at 0.1 mg/ml after 60 mins; type: ADME, Microsome; details: read-out: Stability
How it was run: (§5)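 Incubation with human liver microsomes at 0.1 mg/mL, 37°C, sampled at 0 and 60 min. Outputs were % remaining at 60 min, half-life and intrinsic clearance in μL/min/mg.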

[20] = Half life in human liver microsomes at 0.1 mg/ml after 60 mins; type: ADME, Microsome; how it was run: as §5
[21] = Intrinsic clearance in human liver microsomes at 0.1 mg/ml after 60 mins; type: ADME, Microsome; details: read-out: CLH; how it was run: as §5
Cannabinoid receptor 2 [22] = biological target: T1, Cannabinoid receptor 2; assay: Agonist activity at human CB2 receptor
Cannabinoid receptor 1 [23] = biological target: T2, Cannabinoid receptor 1; assay: Agonist activity at human CB1 receptor

T1 sequence (P34972 whole entry): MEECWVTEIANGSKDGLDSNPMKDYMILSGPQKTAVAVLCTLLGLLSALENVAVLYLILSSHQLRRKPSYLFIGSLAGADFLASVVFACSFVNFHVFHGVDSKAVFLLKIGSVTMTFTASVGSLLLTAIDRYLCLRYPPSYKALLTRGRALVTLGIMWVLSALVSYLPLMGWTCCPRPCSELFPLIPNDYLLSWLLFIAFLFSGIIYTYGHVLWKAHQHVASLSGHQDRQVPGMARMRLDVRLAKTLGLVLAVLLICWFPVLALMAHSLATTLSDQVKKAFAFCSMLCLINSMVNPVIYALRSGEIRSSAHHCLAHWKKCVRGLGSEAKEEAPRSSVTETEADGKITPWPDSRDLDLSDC

SMILES | Ki (Cannabinoid receptor 2 [1]) | Ki (Cannabinoid receptor 1 [2]) | Ratio Ki (Homo sapiens) | inhibition (Cannabinoid receptor 2 [3]) | further results
CCCCCn1c(=O)sc2cc(CC34CC5CC(CC(C5)C3)C4)ccc21 | 144 nM | 593 nM | 4 | > 60% | 
CCCCCn1c(=O)sc2cc(C(=O)C3CCCC3)ccc21 | 210 nM | > 1000 nM | > 5 | > 60% | 
CCCCCn1c(=O)sc2cc(C(OC)C34CC5CC(CC(C5)C3)C4)ccc21 (stereo not given) | 344 nM | > 1000 nM | > 3 | > 60% | 
Cc1c(C(=O)c2cccc3ccccc23)c2cccc3c2n1[C@H](CN1CCOCC1)CO3 |  |  |  |  | Emax (Cannabinoid receptor 2 [4]): 181%
CC(C)n1c(=O)sc2cc(C(=O)C34CC5CC(CC(C5)C3)C4)ccc21 | 281 nM | > 1000 nM | > 4 | > 60% | 
CCCCCn1c(=O)sc2cc(/C(=N\O)C34CC5CC(CC(C5)C3)C4)ccc21 | 251 nM | > 1000 nM | > 4 | > 60% | 
CCCCCn1c(=O)sc2cc(C(=O)c3ccccc3)ccc21 | > 1000 nM |  |  | > 60% | 
CCCCCn1c(=O)sc2cc(C(=O)C3C(C)(C)C3(C)C)ccc21 | > 1000 nM |  |  | > 60% | 
CCCCCn1c(=O)oc2cc(C(=O)C3C(C)(C)C3(C)C)ccc21 | > 1000 nM |  |  | > 60% | 
CCCCCn1c(=O)sc2cc(C(=O)NC34CC5CC(CC(C5)C3)C4)ccc21 | > 1000 nM |  |  | > 60% | 
CC(Cn1c(=O)sc2cc(C(=O)C34CC5CC(CC(C5)C3)C4)ccc21)N(C)C (stereo not given) | 506 nM |  |  | > 60% | 
CCCCCn1c(=O)sc2ccc(C(=O)C3C(C)(C)C3(C)C)cc21 | > 1000 nM |  |  | > 60% | 
CCCCCCn1c(=O)sc2cc(C(=O)C34CC5CC(CC(C5)C3)C4)ccc21 | 39 nM | 903 nM | 23 | > 60% | EC50 (Cannabinoid receptor 2 [5]): 32.8 nM; Emax (Cannabinoid receptor 2 [4]): 169%; Activity (HT-29): 0%
CCCCCn1c(=O)sc2cc(C(=O)C34CC5CC(CC(C5)C3)C4)ccc21 | 13.5 nM | 627 nM | 46 | > 60% | recovery at 4 h [6]: 100%; EC50 (Cannabinoid receptor 2 [5]): 41.9 nM; Emax (Cannabinoid receptor 2 [4]): 157%; Activity (HT-29): 0%; Activity (Mus musculus [7]): 85.9%; Ratio (Mus musculus [8]): 0.044; inhibition in vivo at 10 mg/kg (Mus musculus [9]): 43%; Activity (Mus musculus [10]): 0.4 a.u.; Activity (Mus musculus [11]): 1.2 a.u.; solubility thermodynamic at 24 h [12]: 107 µM (≈ 41.2 µg/mL); solubility thermodynamic at 24 h [13]: 1 µM (≈ 0.384 µg/mL); solubility thermodynamic at 24 h [14]: 183 µM (≈ 70.3 µg/mL); fraction unbound at 4 h [15]: 0.11; Papp A→B at 1 h [16]: 1.8 ×10⁻⁶ cm/s; Papp B→A at 1 h [17]: 1.3 ×10⁻⁶ cm/s; efflux ratio at 1 h [18]: 0.7; remaining at 1 h [19]: 43%; half-life [20]: 48 min; microsomal CLint [21]: 146 µL/min/mg
CCCCCn1c(=O)sc2cc(C(=O)C3CCCCC3)ccc21 | 49.5 nM | > 1000 nM | > 20 | > 60% | EC50 (Cannabinoid receptor 2 [5]): 41.5 nM; Emax (Cannabinoid receptor 2 [4]): 178%; Activity (HT-29): 67%
CCCCCn1c(=O)sc2ccc(C(=O)C3CCCCC3)cc21 | > 1000 nM |  |  | > 60% | 
CC(C)(C)NC(=O)c1nn(-c2ccc(F)cc2F)c2c1[C@H]1CC[C@@H]2C1 [TEDALINAB] |  |  |  |  | Ki (Cannabinoid receptor 2 [22]): 11.8 nM; Ki (Cannabinoid receptor 1 [23]): 985 nM
CCS(=O)(=O)Nc1ccc2c(c1)nc(C(C)(C)C)n2CC1CCC(F)(F)CC1 |  |  |  |  | Ki (Cannabinoid receptor 2 [22]): 0.87 nM; Ki (Cannabinoid receptor 1 [23]): 11.7 nM
CCCCn1c(=O)sc2cc(C(=O)C34CC5CC(CC(C5)C3)C4)ccc21 | 26 nM | 780 nM | 30 | > 60% | EC50 (Cannabinoid receptor 2 [5]): 150 nM; Emax (Cannabinoid receptor 2 [4]): 152%; Activity (HT-29): 0%
CCCCCn1c(=O)sc2ccc(C(=O)C34CC5CC(CC(C5)C3)C4)cc21 | 526 nM |  |  | > 60% | 
CCCC(C)(C)c1ccc2c(c1)OC(C)(C)[C@@H]1CC=C(C)C[C@@H]21 | 8 nM | > 1000 nM | > 125 |  | 
CCCCCn1c(=O)oc2cc(C(=O)C34CC5CC(CC(C5)C3)C4)ccc21 | > 1000 nM |  |  | > 60% | 
CCCCCn1c(=O)sc2cc(NC(=O)C34CC5CC(CC(C5)C3)C4)ccc21 | > 1000 nM |  |  | > 60% | 
CCCCCn1c(=O)sc2cc(C(O)C34CC5CC(CC(C5)C3)C4)ccc21 (stereo not given) | 272 nM | > 1000 nM | > 4 | > 60% | 
CCCCCn1c(=O)oc2cc(C(=O)C3CCCCC3)ccc21 | > 1000 nM |  |  | > 60% | 
CCCCCn1c(=O)sc2cc(/C(=N\OC)C34CC5CC(CC(C5)C3)C4)ccc21 | 438 nM |  |  | > 60% | 
